Source: paper PMC6147618 (Molecules : A Journal of Synthetic Chemistry and Natural …, 2005)

Tests used:
Caco-2 monolayers = experiment: Caco-2 monolayer permeability; format: in vitro ADME; conditions: Hank's balanced salt solution, 25 mM HEPES pH 7.4, 37°C
How it was run: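 Caco-2 cells were grown in DMEM with 10% foetal bovine serum, 2mM L-glutamine and 1% non-essential amino acids, at 37°C, 95% humidity and 5% CO2, on Transwell polycarbonate inserts. Transport was run in air at 37°C and 95% humidity, in HBSS with 25mM HEPES (pH 7.4). Values are means ± sd of 5 monolayers, or n = 3 for co-incubation experiments.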

P450 = conditions: cited from earlier work

Row | diffusion across the Caco-2 monolayers (Caco-2 monolayers) | Compound | P450-mediated metabolism (P450; in the absence of alkylamide 3) | effect on P450-mediated metabolism of alkylamide 1 (P450; alkylamide 3 present together with 1)
1 | non-diffusing | O=C(/C=C/c1ccc(O)c(O)c1)O[C@@H](C(=O)O)[C@@H](OC(=O)/C=C/c1ccc(O)c(O)c1)C(=O)O [cichoric acid] | – | –
2 | – | C/C=C\C=C/CC/C=C/C=C/C(=O)NCC(C)C [compound 1, (2E,4E,8Z,10Z)-N-isobutyldodeca-2,4,8,10-tetraenamide] | rapid metabolism | –
3 | rapidly diffuse | C#CC#CCCCC/C=C/C(=O)NCC(C)C [compound 3, (2E)-N-isobutylundeca-2-ene-8,10-diynamide] | – | prevented the rapid metabolism of 1
